In ChEMBL document CHEMBL1159032, “Renal excretion of stevioside in rats” (J Nat Prod, 1992):

What was measured:
Rattus norvegicus [1] = assay: Effect on renal excretion in Wistar rat assessed as p-aminohippuric acid clearance at 4 mg/kg/hr, iv administered 30 mins after p-aminohippuric acid infusion (RVb=12.88 ml/min/kg); type: functional, Kidney
In short: (§1)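 Pentobarbital-anaesthetized (30 mg/kg ip) male Wistar rats (~345 g), 10 per dose group, received a priming dose then a sustained jugular infusion of Ringer's with 2% PAH and 10% inulin at 0.03 ml/min. Clearance was measured over a 30-min control period, then a 30-min iv stevioside priming-plus-infusion period. PAH in carotid plasma and timed bladder urine was measured colorimetrically.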

Rattus norvegicus [2] = assay: Effect on renal excretion in Wistar rat assessed as p-aminohippuric acid clearance at 8 mg/kg/hr, iv administered 30 mins after p-aminohippuric acid infusion (RVb=15.60 ml/min/kg); type: functional, Kidney; in short: as §1
Rattus norvegicus [3] = assay: Effect on renal excretion in Wistar rat assessed as glomerular filtration rate at 8 mg/kg/hr, iv (RVb=1.47 %); type: functional, Kidney
In short: (§2)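 Anaesthetized (pentobarbital 30 mg/kg ip) male Wistar rats (~345 g), 10 per group, were studied over a 30-min control period then a 30-min stevioside priming-plus-iv infusion period. Ringer's containing 2% PAH and 10% inulin was infused at 0.03 ml/min. Urine flow from timed bladder collection was expressed as percent of GFR, with GFR taken as inulin clearance (anthrone assay).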

[4] = Clearance in Wistar rat at 8 mg/kg/hr, iv; type: ADME, organism-based; design: route intravenous; settings: in vivo
In short: (§3)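 Male Wistar rats (~345 g, fed, water ad lib) under ip sodium pentobarbital (30 mg/kg) on a heated table, tracheostomized. Stevioside (3% in isotonic Ringer's) was given as a priming dose plus sustained iv infusion via jugular vein. There were two 30-min periods, control then stevioside, with 10 rats per dose group. Carotid blood and timed bladder urine were collected.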

Rattus norvegicus [5] = assay: Effect on renal excretion in Wistar rat assessed as glomerular filtration rate at 4 mg/kg/hr, iv (RVb=1.39 %); type: functional, Kidney; settings: in the assay text read “16 mg/kg/hr” for “4 mg/kg/hr”; in short: as §2
Rattus norvegicus [6] = assay: Effect on renal excretion in Wistar rat assessed as glucose clearance at 12 mg/kg/hr, iv (RVb=0 ml/min/kg); type: functional, Kidney; in short: as §3
Rattus norvegicus [7] = assay: Effect on renal excretion in Wistar rat assessed as glucose clearance at 16 mg/kg/hr, iv (RVb=0 ml/min/kg); type: functional, Kidney; in short: as §3
Rattus norvegicus [8] = assay: Effect on renal excretion in Wistar rat assessed as fractional sodium excretion at 4 mg/kg/hr, iv (RVb=0.61 %); type: functional, Kidney
Rattus norvegicus [9] = assay: Effect on renal excretion in Wistar rat assessed as inulin clearance at 12 mg/kg/hr, iv administered 30 mins after inulin infusion (RVb=5.69 ml/min/kg); type: functional, Kidney
Rattus norvegicus [10] = assay: Effect on renal excretion in Wistar rat assessed as inulin clearance at 16 mg/kg/hr, iv administered 30 mins after inulin infusion (RVb=6.29 ml/min/kg); type: functional, Kidney
Rattus norvegicus [11] = assay: Effect on renal excretion in Wistar rat assessed as inulin clearance at 8 mg/kg/hr, iv administered 30 mins after inulin infusion (RVb=6.33 ml/min/kg); type: functional, Kidney
Rattus norvegicus [12] = assay: Effect on renal excretion in Wistar rat assessed as inulin clearance at 4 mg/kg/hr, iv administered 30 mins after inulin infusion (RVb=6.66 ml/min/kg); type: functional, Kidney
Rattus norvegicus [13] = assay: Effect on renal excretion in Wistar rat assessed as p-aminohippuric acid clearance at 16 mg/kg/hr, iv administered 30 mins after p-aminohippuric acid infusion (RVb=16.70 ml/min/kg); type: functional, Kidney; in short: as §1
Rattus norvegicus [14] = assay: Effect on renal excretion in Wistar rat assessed as fractional sodium excretion at 16 mg/kg/hr, iv (RVb=0.60 %); type: functional, Kidney
Rattus norvegicus [15] = assay: Effect on renal excretion in Wistar rat assessed as glucose clearance at 8 mg/kg/hr, iv (RVb=0 ml/min/kg); type: functional, Kidney; in short: as §3
[16] = Clearance in Wistar rat at 4 mg/kg/hr, iv; type: ADME, organism-based; design: route intravenous; settings: in vivo; in short: as §3
Rattus norvegicus [17] = assay: Effect on renal excretion in Wistar rat assessed as glomerular filtration rate at 4 mg/kg/hr, iv (RVb=1.41 %); type: functional, Kidney; in short: as §2
[18] = Clearance in Wistar rat at 12 mg/kg/hr, iv; type: ADME, organism-based; design: route intravenous; settings: in vivo; in short: as §3
[19] = Clearance in Wistar rat at 16 mg/kg/hr, iv; type: ADME, organism-based; design: route intravenous; settings: in vivo; in short: as §3
Rattus norvegicus [20] = assay: Effect on renal excretion in Wistar rat assessed as glucose clearance at 4 mg/kg/hr, iv (RVb=0 ml/min/kg); type: functional, Kidney; in short: as §3
Rattus norvegicus [21] = assay: Effect on renal excretion in Wistar rat assessed as fractional sodium excretion at 8 mg/kg/hr, iv (RVb=0.58 %); type: functional, Kidney
Rattus norvegicus [22] = assay: Effect on renal excretion in Wistar rat assessed as glomerular filtration rate at 12 mg/kg/hr, iv (RVb=1.87 %); type: functional, Kidney; in short: as §2
Rattus norvegicus [23] = assay: Effect on renal excretion in Wistar rat assessed as p-aminohippuric acid clearance at 12 mg/kg/hr, iv administered 30 mins after p-aminohippuric acid infusion (RVb=15.38 ml/min/kg); type: functional, Kidney; in short: as §1
Rattus norvegicus [24] = assay: Effect on renal excretion in Wistar rat assessed as fractional sodium excretion at 12 mg/kg/hr, iv (RVb=0.70 %); type: functional, Kidney

In the case of `C=C1C[C@@]23CC[C@H]4[C@@](C)(CCC[C@@]4(C)C(=O)O[C@@H]4O[C@H](CO)[C@@H](O)[C@H](O)[C@H]4O)[C@@H]2CC[C@]1(O[C@@H]1O[C@H](CO)[C@@H](O)[C@H](O)[C@H]1O[C@@H]1O[C@H](CO)[C@@H](O)[C@H](O)[C@H]1O)C3` [STEVIOSIDE], the Activity (Rattus norvegicus [1]) is reported as 0.764 L/h/kg, the Activity (Rattus norvegicus [2]) is reported as 1.15 L/h/kg and the Activity (Rattus norvegicus [3]) is reported as 2.19%. It also gave a clearance [4] of 0.578 L/h/kg, an Activity (Rattus norvegicus [5]) of 2.36% and an Activity (Rattus norvegicus [6]) of 0.11 L/h/kg. It also gave an Activity (Rattus norvegicus [7]) of 0.143 L/h/kg, an Activity (Rattus norvegicus [8]) of 0.79% and an Activity (Rattus norvegicus [9]) of 0.355 L/h/kg. It also gave an Activity (Rattus norvegicus [10]) of 0.378 L/h/kg, an Activity (Rattus norvegicus [11]) of 0.391 L/h/kg and an Activity (Rattus norvegicus [12]) of 0.361 L/h/kg. For the same molecule, the Activity (Rattus norvegicus [13]) was 2 L/h/kg, the Activity (Rattus norvegicus [14]) was 1.55% and the Activity (Rattus norvegicus [15]) was 0.0798 L/h/kg. For the same molecule, the clearance [16] was 0.433 L/h/kg, the Activity (Rattus norvegicus [17]) was 1.56% and the clearance [18] was 0.614 L/h/kg. For the same molecule, the clearance [19] was 0.75 L/h/kg, the Activity (Rattus norvegicus [20]) was 0 L/h/kg and the Activity (Rattus norvegicus [21]) was 1.12%. The Activity (Rattus norvegicus [22]) was 2.67%, the Activity (Rattus norvegicus [23]) was 1.7 L/h/kg and the Activity (Rattus norvegicus [24]) was 1.53%.
